HCV core dimer: HCV core protein dimerization inhibition | actives 0.33% (n = 300,000) | TR-FRET GST/Flag-core106 dimerization, 1536-well | inhibition, % at 5 µM;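 active = inhibition above the mean of all tested compounds plus 3 SD, set per screening campaign, cut at about 45% in these data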
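Assay system: tagged HCV core106 pair (GST and Flag); medium: KF-containing HEPES buffer, pH 7.45, DTT, CHAPS, BSA; also added: Eu donor and XL665 acceptor anti-tag antibodies; dosing: 5 µM single dose; timing: compound-protein-antibody incubation 4 h at 22.5 °C; signal: TR-FRET 671 and 617 nm emission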
GPR7 antag: blocks human GPR7 receptor signaling. P48145. GPR7-expressing cells, fluorescence antagonist assay. inhibition, % at 4.4 µM. actives 1.1% (n = 290,000); in the data active = inhibition above about 16%, passing the limit was not always enough;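 also: cells stimulated with the agonist NPW; 0% = agonist with vehicle and 100% = vehicle without agonist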
Target sequence (P48145 whole entry, looked up): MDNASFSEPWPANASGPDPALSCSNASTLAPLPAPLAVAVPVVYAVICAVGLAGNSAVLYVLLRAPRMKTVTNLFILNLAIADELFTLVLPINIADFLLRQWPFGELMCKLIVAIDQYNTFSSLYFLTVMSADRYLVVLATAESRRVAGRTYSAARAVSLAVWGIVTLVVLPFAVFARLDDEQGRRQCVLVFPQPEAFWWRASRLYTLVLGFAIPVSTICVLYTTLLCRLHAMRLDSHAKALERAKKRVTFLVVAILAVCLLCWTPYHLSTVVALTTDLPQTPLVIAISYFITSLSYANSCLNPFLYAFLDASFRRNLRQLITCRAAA
DAGLB inh: diacylglycerol lipase beta (human) inhibition; HEK293T DAGLB membrane lysate, EnzChek fluorogenic substrate; inhibition, % at 5.17 µM; actives 0.059% (n = 340,000); in the data active = inhibition above about 34%;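 also: 0% = enzyme with vehicle and 100% = wells lacking enzyme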
GRK2 aptamer HTS: blocks RNA aptamer binding to human GRK2. P25098. bead flow cytometry, FAM-aptamer displacement from GRK2. inhibition of aptamer binding, % at 10 µM. actives 0.59% (n = 330,000). AID 488847;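 active = inhibition of aptamer binding above 40%, roughly 3 SD of noise, on plates passing a quality check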;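 also: median bead fluorescence of bound FAM aptamer so fluorescent compounds give negative values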
HCV NS3 hel inh: inhibitors of Hepatitis C virus NS3 helicase. NS3 helicase DNA unwinding, Cy5 molecular beacon fluorescence. inhibition, % at 10.9 µM. actives 0.56% (n = 290,000);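 active = inhibition above the mean of all tested compounds plus 3 SD, set per campaign, cut at about 35% in these data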;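 also: 0% = DMSO wells and 100% = thioflavine S control wells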
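System: HCV NS3 helicase fragment; control set: DMSO and thioflavine S; technique: Cy5 fluorescence at 0 and 60 min, beacon hairpin quenching; reagent: beacon DNA duplex substrate plus ATP; replicates: singlicate; schedule: 1 h reaction at 25 °C, ATP-initiated; medium: MOPS buffer pH 6.5 with MgCl2, DTT, Tween20, BSA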
DNA FID counter: fluorescent intercalator displacement, NS3 helicase counter-screen; DNA fluorescent intercalator displacement, fluorescence; inhibition, % at 7.9 µM; actives 0.17% (n = 290,000); in the data active = inhibition above about 37%;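 also: 0% = vehicle and 100% = reference compound; higher means more ethidium bromide displaced from hairpin DNA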
DAGLB confirm: DAGLB (human) inhibition, confirmation screen; shares compounds with DAGLB inh; actives 73% (n = 190); AID 504445; inhibition, % at 5.17 µM; HEK293T DAGLB membrane lysate, EnzChek fluorogenic substrate;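 active = mean inhibition over triplicate wells above a set limit taken from the primary lipase screen, cut at about 34% in these data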;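 also: 0% = DAGLB with DMSO and 100% = wells lacking DAGLB enzyme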
* = called active by the depositor; . = not tested or not shown; ! = a repeat was not active. This is a sample that favours compounds with a hit; in the whole collection about 2.2% have one here.

SMILES	HCV core dimer	GPR7 antag	DAGLB inh	GRK2 aptamer HTS	HCV NS3 hel inh	DNA FID counter	DAGLB confirm
Cn1ncc2c(NCCc3ccccc3)nc(Cl)nc21	.	.	-2	.	.	.	.
CNc1ccc(N=Nc2cccc3ncccc23)cc1	.	.	34*	.	.	.	56*
CC(=O)c1ccccc1NC(=O)CSc1nnc(Cc2csc(C)n2)o1	1	.	0	0	.	.	.
Cn1cc(/C=C2\SC(=O)NC2=S)c2ccccc21	-5	-7	37*	2	17	0	54*
Cc1ccc(S(=O)(=O)/N=C2\C=C(Nc3cccc(C(=O)O)c3)C(=O)c3ccccc32)c(C)c1	-8	-14	46*	6	-2	12	46*
O=[N+]([O-])c1ccccc1N/N=C/c1c[nH]c2ccccc12	-45	-10	58*	0	-7	16	61*
COc1ccc(C(=O)C(CN2CCCC2)c2ccccc2)cc1 (centres undefined)	-3	1	4	0	-11	-3	.
O=C(O)C1=CC[C@@H](c2ccc(Cl)cc2)N(S(=O)(=O)c2ccc(Cl)cc2)[C@H]1c1ccc(F)cc1	26	.	2	0	.	.	.
CC(C)=C(NC(=O)c1ccccc1)C(=O)Nc1cccc(C)c1	6	2	2	0	-3	-5	.
Cc1ccc(S(=O)(=O)/N=C2\C=C(Nc3cccc(C(=O)O)c3)C(=O)c3ccccc32)cc1	-6	-21	37*	3	-11	4	40*
Nc1nc(-c2ccccc2)c(N=Nc2ccccc2Cl)s1	-4	-7	65*	1	-20	21	91*
COc1cc([C@H]2c3[nH]c4ccccc4c3C[C@H]3C(=O)N4[C@@H](c5cc(OC)c(OC)c(OC)c5)c5[nH]c6ccccc6c5C[C@H]4C(=O)N23)cc(OC)c1OC	29	-3	35*	0	-20	-18	43*
Cc1ccn2c(c1)nc(=O)c1cc(S(=O)(=O)N3CCOCC3)ccc12	-3	-1	2	1	-3	-3	.
CC1(C)CC(=O)C2=C(C1)N=C1c3ccccc3C(=O)C1C2c1ccc(Cl)cc1 (centres undefined)	15	-10	37*	2	-2	-2	35*
Cn1nnnc1Sc1ncnc2scc(-c3cccs3)c12	.	.	1	0	.	.	.
COC(=O)C1=C(C(=O)OC)SC(=C2C(=S)C(C)(C)N(C(=O)C3CC3)c3ccccc32)S1	2	-6	41*	1	9	-2	47*
CCCC1NC(=O)c2cc3ccccc3cc2-n2c1nc1ccc(C)cc1c2=O (centres undefined)	.	.	6	.	.	.	.
Cc1ccc([N+](=O)[O-])cc1NC(=O)Cc1ccc(F)cc1	5	-4	0	0	-10	7	.
COc1ccc(NC(=O)Nc2ccc(F)c(Cl)c2)cc1	1	6	-3	3	1	15	.
O=C(O)c1[nH]c2ccccc2c1C(c1cc(Cl)cc([N+](=O)[O-])c1O)c1c(C(=O)O)[nH]c2ccccc12	-9	2	37*	7	-31	4	32
Cc1ccccc1NC(=O)CNC(=O)c1ccc(C(F)(F)F)cc1	-1	-4	-3	0	5	-6	.
O=C(Nc1cc(S(=O)(=O)N2CCOCC2)ccc1O)c1ccc(S(=O)(=O)N2CCCCC2)cc1	.	.	1	1	.	.	.
COC(=O)c1ccccc1NC1=C/C(=N\S(=O)(=O)c2cccs2)c2ccccc2C1=O	24	-5	42*!	3	17	3	55*
NC(=S)N/N=C\c1c2ccccc2cc2ccccc12	-16	-9	-1	4	-13	3	.
CCc1nnc(NS(=O)(=O)c2ccc(Nc3ccc([N+](=O)[O-])c4nonc34)cc2)s1	-9	7	36*	0	18	-21	32
SMILES	HCV core dimer	GPR7 antag	DAGLB inh	GRK2 aptamer HTS	HCV NS3 hel inh	DNA FID counter	DAGLB confirm
N#C/C(=C\c1ccc(O)c([N+](=O)[O-])c1)c1nc2ccccc2s1	.	20*	38*	.	24	-21	39*
NS(=O)(=O)c1ccc(CCNC(=O)C(=O)c2cn(CC(=O)N3CCOCC3)c3ccccc23)cc1	-6	-15	1	2	7	-28	.
CC(=O)Nc1ccc(Nc2nc3ccccc3nc2NS(=O)(=O)c2ccc(Cl)c([N+](=O)[O-])c2)cc1	.	.	14	.	.	.	.
Cc1cc(N(CCO)CCO)ccc1N=Nc1cc(F)ccc1F	-7	7	43*	3	-12	-2	45*
CC(=O)c1ccc(NC(=O)COC(=O)c2ccccc2N=Nc2ccc(N(C)C)cc2)cc1	2	1	36*	3	6	-11	28
Nc1cccc2c1C(=O)c1ccc(Cl)cc1C2=O	.	.	38*	.	.	.	40*
NS(=O)(=O)c1ccc(N=Nc2c(O)ccc3ccccc23)cc1	0	-7	37*	0	7	4	47*
O=C(O)COc1ccccc1/C=N/Nc1ccc(S(=O)(=O)Nc2ccc(Cl)cc2)cc1[N+](=O)[O-]	16	-12	40*	2	-23	33	40*
COc1ccc(CN([C@H](CO)CC(C)C)S(=O)(=O)N(Cc2ccccc2)[C@H](CO)CC(C)C)cc1	.	.	-14	0	.	.	.
Cc1cc(=O)[nH]c(SCC(=O)Nc2c(C)n(C)n(-c3ccccc3)c2=O)c1C#N	.	.	2	0	.	.	.
CCC(C)(C)C1CCc2[nH]nc(C(=O)O)c2C1 (centres undefined)	8	.	0	1	.	.	.
Cc1ccc([C@H]2C[C@@H](O)[C@H](n3cc(-c4ccc(F)cc4)nn3)CN2C(=O)C2CCCCC2)cc1	.	.	1	.	.	.	.
CC/C(=N\Nc1ccc([N+](=O)[O-])cc1[N+](=O)[O-])c1ccc(O)cc1	-4	-5	39*	1	6	15	38*
CC(=O)c1ccc(N2CCN(c3ccc(C(F)(F)F)cn3)CC2)cc1	24	6	50*	0	-4	-5	70*
O=C(NN1C(=O)/C(=C/c2ccc(O)c(O)c2)SC1=S)c1ccccc1	-23	14	39*	2	30	28	32
CCOc1cc2[nH]c(=S)n(CCOC)c(=O)c2cc1OCC	3	-7	0	0	-4	-6	.
Cc1cccc(C(=O)NNC(=O)C2CCCCC2)c1O	.	.	3	.	.	.	.
O=C(NC1CCSc2ccccc21)c1cccc(OC(F)F)c1 (centres undefined)	14	18	-3	1	-7	-15	.
COc1ccc(-c2c(-c3cccc(C)c3)oc3ccc(-c4ccc5c(c4)OCO5)cc23)cn1	-15	.	-2	0	.	.	.
CC1=NN(c2ccc(Cl)cc2)C(=O)/C1=C\c1cccn1-c1ccc(S(N)(=O)=O)cc1	15	-5	36*	0	-1	2	28
C=CCNCCOCCOc1ccc(Cl)cc1C(C)(C)C	-22	5	0	0	-51	13	.
O=C1c2cccc(Cl)c2C(=O)c2c1cccc2N1CCCC1	-19	-2	44*	2	-9	16	64*

Bioassay records (PubChem)
